Among the data in ChEMBL document CHEMBL2331521, “Biologically active withanolides from Withania coagulans” (J Nat Prod, 2013) are inhibition, viability and IC50 values, retold here.

One may read the inhibition as the percentage by which the read-out fell short of the control. What is called IC50 is the concentration that gives 50% inhibition.

Data set [1] relates to RAW264.7. The data set is described as follows: Cancer chemopreventive activity in mouse RAW264.7 cells assessed as inhibition of LPS-induced nitric oxide production at 20 ug/mL treated 30 mins before LPS challenge measured after 20 hrs by Griess reagent assay.
In data set [2] the test system is HEK293. The data set is described as follows: Inhibition of TNFalpha-induced NFkappaB (unknown origin) activation expressed in HEK293 cells at 20 uM after 6 hrs by luciferase reporter gene assay. It counts as cell-based. The following applies: Homo sapiens. A digest of the protocol: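 HEK293 cells stably carrying an NF-κB response element–luciferase construct (hygromycin-selected). Seeded 2 × 10^4/well in DMEM with 10% FBS, antibiotics and 2 mM L-glutamine, grown 48 h. Fresh medium, then samples with recombinant human TNF-α 2 ng/mL (0.14 nM) for 6 h. Cells lysed, frozen overnight at −80 °C, luciferase luminescence read, percent inhibition calculated. TPCK positive control.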
A general note: A reporter such as luciferase makes a cellular process visible.

Data set [3] can be described thus: Cytotoxicity against human HEK293 cells assessed as cell survival at 20 uM by SRB assay. The following applies: read-out: Survival. The data set is classed as cell-based. A digest of the protocol: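 293/NFκB-luc cells seeded 2 × 10^4/well and grown 48 h. Run in parallel with the reporter assay: fresh medium, samples plus TNF-α 2 ng/mL for 6 h. Fixed with 20% TCA at 4 °C for 30 min, stained with 0.4% SRB in 1% acetic acid for 30 min at room temperature. Dye solubilised in 10 mM Tris base (pH 10), OD read at 515 nm, percent survival calculated.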

Data set [4] can be described thus: Inhibition of TNFalpha-induced NFkappaB (unknown origin) activation expressed in HEK293 cells after 6 hrs by luciferase reporter gene assay. The following applies: Homo sapiens, HEK293, 6 h. It counts as cell-based. A digest of the protocol: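 HEK293 cells stably transfected with luciferase reporter under multiple NF-κB response elements, seeded 2 × 10^4/well, grown 48 h in DMEM/10% FBS/2 mM glutamine. Medium replaced; cells given test substances plus human recombinant TNF-α 2 ng/mL (0.14 nM) for 6 h, lysed, frozen −80 °C overnight, luciferase luminescence read. Percent inhibition; IC50 from dilution series (top 20 μM), each tested three times, curve-fitted.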

A short description of data set [5]: Cytotoxicity against mouse RAW264.7 cells assessed as cell survival at 20 ug/mL by SRB assay. The data set is classed as cell-based. The following applies: read-out: Survival. Summed up:
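RAW 264.7 cells run under the NO assay conditions (30 min sample pretreatment, then 1 μg/mL LPS for 20 h). Cells fixed with 10% TCA and stained with 0.4% SRB in 1% acetic acid. Bound dye dissolved in 10 mM Tris and OD read at 515 nm.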
(Sulforhodamine B stains cellular protein and so reports cell mass.)

For data set [6], the system named is RAW264.7. The data set is described as follows: Cancer chemopreventive activity in mouse RAW264.7 cells assessed as inhibition of LPS-induced nitric oxide production treated 30 mins before LPS challenge measured after 20 hrs by Griess reagent assay. In general terms: Nitrite, measured by Griess reagent, commonly stands in for NO production.
Data set [7] relates to HEK293. Kind of data set: Cytotoxicity against human HEK293 cells assessed as cell survival by SRB assay. It counts as cell-based. Summed up: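 293/NFκB-luc cells (HEK293 stably carrying NF-κB-response-element luciferase reporter) seeded 2 × 10^4/well, grown 48 h in DMEM/10% FBS; treated with samples plus TNF-α 2 ng/mL (0.14 nM) for 6 h. Then TCA-fixed (20%, 4 °C, 30 min), stained 0.4% SRB in 1% acetic acid, dye solubilized in 10 mM Tris base pH 10; OD 515 nm; percent survival at 20 μM.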

As to `CC1=C(C)C(=O)O[C@@H]([C@](C)(O)C2=CC[C@@]3(O)[C@@H]4CC=C5CC=CC(=O)[C@]5(C)[C@H]4CC[C@]23C)C1`, in the data set on RAW264.7 [1], the inhibition at 20 µg/mL was 69.1%. For the same molecule, the inhibition in the data set on HEK293 [2] stood at 90.2%. The viability at 20 µM in data set [3] was determined as 100%. The IC50 in data set [4] was determined as 5.7 µM; with RAW264.7 [6], 10.4 µM. The viability at 20 ug/mL in data set [5] came out at 100%.
In the case of `Cc1ccc(S(=O)(=O)N[C@@H](Cc2ccccc2)C(=O)CCl)cc1` [TPCK], the concentration for half-maximal inhibition (IC50) in the data set with HEK293 [7] was 3.8 µM; in data set [4] it was 10.8 µM.
Consider `CC1=C(CO)C(=O)O[C@@H]([C@](C)(O)[C@@]2(O)CC[C@H]3[C@@H]4CC=C5CC=CC(=O)[C@]5(C)[C@H]4CC[C@@]32C)C1` [WITHACOAGULIN G], for which, in the data set with RAW264.7 [1], the inhibition at 20 µg/mL is 100%. This molecule registered an inhibition with HEK293 [2] of 90.1%. Moreover, in data set [3], the viability at 20 µM was determined as 93.2%. Also, the results for the IC50 (in data set [4]; in the data set with RAW264.7 [6]) were 11.8 µM and 1.9 µM, respectively. Also, the viability at 20 ug/mL in data set [5] was 96.7%.
As to `CC1=C(C)C(=O)O[C@@H]([C@](C)(O)[C@H]2CC[C@@]3(O)[C@@H]4CC=C5CC=CC(=O)[C@]5(C)[C@H]4CC[C@]23C)C1`, in the data set on RAW264.7 [1], the inhibition at 20 µg/mL is 88.5%. This molecule had an inhibition in the data set on HEK293 [2] of 86.9%. Besides, the viability at 20 µM in data set [3] was determined as 71.9%. Also, the IC50 in data set [4] was 12.3 µM; in the data set with RAW264.7 [6], 37.5 µM. In addition, the viability at 20 ug/mL in data set [5] came out at 100%.
In the case of `CC1=C(C)C(=O)O[C@@H]([C@](C)(O)[C@@]2(O)CC[C@]3(O)[C@@H]4CC=C5C=CCC(=O)[C@]5(C)[C@H]4CC[C@]23C)C1` [WITHACOAGULIN I], the inhibition at 20 µg/mL in the data set on RAW264.7 [1] turned out to be 69.8%. In the data set on HEK293 [2], this molecule gave an inhibition of 89.9%. Moreover, the viability at 20 µM in data set [3] was 89.4%. For the same molecule, the half-maximal inhibitory concentration (IC50) in data set [4] worked out at 8.8 µM; with RAW264.7 [6], 29 µM. The viability at 20 ug/mL in data set [5] came out at 100%.
In data set [4], `Cc1ccc(S(=O)(=O)/C=C/C#N)cc1` returned an IC50 of 5 µM.
Consider `CC1=C(CO)C(=O)O[C@@H]([C@](C)(O)[C@H]2CC=C3[C@@H]4CC=C5CC=CC(=O)[C@]5(C)[C@H]4CC[C@@]32C)C1`, for which the inhibition at 20 µg/mL in the data set with RAW264.7 [1] came out at 76.3%. This molecule returned an inhibition in the data set on HEK293 [2] of 88.6%. Further, the viability at 20 µM in data set [3] came to 48.3%. Also, the figures for the IC50 (in data set [4]; in the data set on RAW264.7 [6]) were 12.4 µM and 38.2 µM, respectively. Besides, the viability at 20 ug/mL in data set [5] is 100%.
Consider `CC1=C(CO)C(=O)O[C@@H]([C@](C)(O)[C@H]2CC[C@@]3(O)[C@@H]4CC=C5CC=CC(=O)[C@]5(C)[C@H]4CC[C@]23C)C1`, for which the inhibition at 20 µg/mL in the data set with RAW264.7 [1] worked out at 31.4%. This molecule had an inhibition with HEK293 [2] of 92.8%. Also, the viability at 20 µM in data set [3] was found to be 100%. The molecule also registered an IC50 in data set [4] of 7 µM. The viability at 20 ug/mL in data set [5] was 100%.
Regarding `CC1=C(CO)C(=O)O[C@@H]([C@](C)(O)[C@]2(O)CC[C@@]3(O)[C@@H]4CC=C5CC=CC(=O)[C@]5(C)[C@H]4CC[C@]23C)C1`, the inhibition at 20 µg/mL in the data set with RAW264.7 [1] turned out to be 95.1%. For the same molecule, in the data set with HEK293 [2], the inhibition was determined as 90.1%. For the same molecule, the viability at 20 µM in data set [3] is 88.6%. Further, the IC50 in data set [4] amounted to 1.6 µM; in the data set on RAW264.7 [6] it was 6.9 µM. Besides, the viability at 20 ug/mL in data set [5] is 100%.
Regarding `CC1=C(CO)C(=O)O[C@@H]([C@](C)(O)[C@@]2(O)CC=C3[C@@H]4CC=C5CC=CC(=O)[C@]5(C)[C@H]4CC[C@@]32C)C1` [WITHACOAGULIN H], the inhibition at 20 µg/mL in the data set with RAW264.7 [1] worked out at 100%. Further, the inhibition in the data set with HEK293 [2] was determined as 98.3%. In addition, the viability at 20 µM in data set [3] worked out at 90.3%. Besides, the IC50 in data set [4] is 5 µM; with RAW264.7 [6] it was 3.1 µM. For the same molecule, the viability at 20 ug/mL in data set [5] was 70.4%.
For `CC1=C(C)C(=O)O[C@@H]([C@](C)(O)[C@]2(O)CC[C@@]3(O)[C@@H]4CC=C5CC=CC(=O)[C@]5(C)[C@H]4CC[C@]23C)C1` [WITHANOLIDE F], in the data set with RAW264.7 [1], the inhibition at 20 µg/mL stood at 84.6%. Besides, the inhibition in the data set with HEK293 [2] amounted to 90.8%. Further, in data set [3], the viability at 20 µM was found to be 100%. Moreover, the values for the IC50 (in data set [4]; in the data set with RAW264.7 [6]) were 5.7 µM and 10.9 µM, respectively. For the same molecule, the viability at 20 ug/mL in data set [5] was found to be 100%.
